Measured values from PMC4136711 (Journal of Medicinal Chemistry, 2014).

Columns and labels:
L3MBTL1 = L3MBTL1 (Homo sapiens, UniProt Q9Y468); conditions: methyllysine reader protein
PRC2 complex = PRC2 complex (Homo sapiens, UniProt Q15910); assay: Selectivity assay; format: biochemical; conditions: read-out: estimated IC50 PRC2
How it was run: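 Tritium-labelled methyl transfer from 3H-SAM to peptide substrate, with substrates near their Km values for the enzyme. Test compound ranged from 100 nM to 100 μM. Reactions were quenched with 7.5 M guanidine hydrochloride, diluted in 20 mM Tris pH 8.0, and captured on FlashPlates for 1 h before counting CPM. The no-compound signal defined 100% activity and the no-enzyme signal defined 0%.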

SETD8 = biological target: T1, SETD8 (Homo sapiens, UniProt Q9NQR1); format: binding
T1 sequence (Q9NQR1 257-378 limits assumed): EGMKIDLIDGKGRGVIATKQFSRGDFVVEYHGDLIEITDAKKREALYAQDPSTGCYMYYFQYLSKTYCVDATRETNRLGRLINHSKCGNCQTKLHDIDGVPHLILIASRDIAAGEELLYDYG

Sequence of PRC2 complex (Q15910 whole entry): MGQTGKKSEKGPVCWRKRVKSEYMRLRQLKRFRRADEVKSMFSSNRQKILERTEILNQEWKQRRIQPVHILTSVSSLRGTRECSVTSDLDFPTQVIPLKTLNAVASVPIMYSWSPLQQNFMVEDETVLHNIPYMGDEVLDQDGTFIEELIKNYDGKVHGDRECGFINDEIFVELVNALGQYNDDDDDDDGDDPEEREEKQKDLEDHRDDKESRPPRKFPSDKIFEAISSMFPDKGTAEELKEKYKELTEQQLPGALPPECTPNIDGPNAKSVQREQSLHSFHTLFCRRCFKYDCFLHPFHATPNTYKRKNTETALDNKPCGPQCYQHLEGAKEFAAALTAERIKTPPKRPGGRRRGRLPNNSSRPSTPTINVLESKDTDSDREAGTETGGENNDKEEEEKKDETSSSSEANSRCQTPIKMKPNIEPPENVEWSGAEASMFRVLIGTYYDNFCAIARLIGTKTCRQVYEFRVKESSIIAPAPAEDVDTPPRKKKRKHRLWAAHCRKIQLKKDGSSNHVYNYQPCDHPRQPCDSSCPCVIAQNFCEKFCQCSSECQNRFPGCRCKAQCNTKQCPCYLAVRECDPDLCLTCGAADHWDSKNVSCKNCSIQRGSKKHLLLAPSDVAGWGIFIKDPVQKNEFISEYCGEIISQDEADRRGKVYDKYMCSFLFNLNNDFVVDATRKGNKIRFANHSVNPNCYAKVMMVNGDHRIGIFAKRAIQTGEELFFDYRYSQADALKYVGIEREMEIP
Sequence of PRC2 complex (O75530 whole entry partner): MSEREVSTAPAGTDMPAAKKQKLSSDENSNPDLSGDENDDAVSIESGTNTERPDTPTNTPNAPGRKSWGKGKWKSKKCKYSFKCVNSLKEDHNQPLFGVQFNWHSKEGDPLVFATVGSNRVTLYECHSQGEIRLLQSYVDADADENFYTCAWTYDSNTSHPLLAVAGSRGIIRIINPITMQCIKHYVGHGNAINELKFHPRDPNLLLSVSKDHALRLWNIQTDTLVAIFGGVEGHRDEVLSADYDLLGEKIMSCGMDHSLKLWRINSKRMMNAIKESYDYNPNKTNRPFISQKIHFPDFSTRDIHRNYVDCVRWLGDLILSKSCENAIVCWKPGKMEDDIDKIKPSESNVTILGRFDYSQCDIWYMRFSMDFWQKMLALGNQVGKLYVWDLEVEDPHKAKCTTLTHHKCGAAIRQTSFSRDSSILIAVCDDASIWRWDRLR
Sequence of PRC2 complex (Q15022 whole entry partner): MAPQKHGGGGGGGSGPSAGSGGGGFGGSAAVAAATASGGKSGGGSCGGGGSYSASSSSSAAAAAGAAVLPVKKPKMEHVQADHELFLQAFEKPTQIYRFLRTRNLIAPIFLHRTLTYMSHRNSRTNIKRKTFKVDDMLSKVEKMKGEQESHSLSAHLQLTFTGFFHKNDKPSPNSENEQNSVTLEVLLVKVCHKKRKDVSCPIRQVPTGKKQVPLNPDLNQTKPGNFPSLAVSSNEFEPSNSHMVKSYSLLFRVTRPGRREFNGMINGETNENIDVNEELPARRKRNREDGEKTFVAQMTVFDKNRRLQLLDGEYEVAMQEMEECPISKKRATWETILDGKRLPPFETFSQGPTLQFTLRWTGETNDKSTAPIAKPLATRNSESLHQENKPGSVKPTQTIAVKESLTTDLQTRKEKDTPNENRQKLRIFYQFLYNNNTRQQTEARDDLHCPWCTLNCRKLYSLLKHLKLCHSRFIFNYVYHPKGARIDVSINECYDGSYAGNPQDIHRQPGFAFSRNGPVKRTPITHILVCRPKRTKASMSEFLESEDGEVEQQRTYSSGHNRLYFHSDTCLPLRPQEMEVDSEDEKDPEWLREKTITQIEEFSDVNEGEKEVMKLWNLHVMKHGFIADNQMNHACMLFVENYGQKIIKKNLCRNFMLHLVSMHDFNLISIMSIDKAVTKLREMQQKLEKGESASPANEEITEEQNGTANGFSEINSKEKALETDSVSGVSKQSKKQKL
Sequence of L3MBTL1 (Q9Y468 whole entry, species assumed): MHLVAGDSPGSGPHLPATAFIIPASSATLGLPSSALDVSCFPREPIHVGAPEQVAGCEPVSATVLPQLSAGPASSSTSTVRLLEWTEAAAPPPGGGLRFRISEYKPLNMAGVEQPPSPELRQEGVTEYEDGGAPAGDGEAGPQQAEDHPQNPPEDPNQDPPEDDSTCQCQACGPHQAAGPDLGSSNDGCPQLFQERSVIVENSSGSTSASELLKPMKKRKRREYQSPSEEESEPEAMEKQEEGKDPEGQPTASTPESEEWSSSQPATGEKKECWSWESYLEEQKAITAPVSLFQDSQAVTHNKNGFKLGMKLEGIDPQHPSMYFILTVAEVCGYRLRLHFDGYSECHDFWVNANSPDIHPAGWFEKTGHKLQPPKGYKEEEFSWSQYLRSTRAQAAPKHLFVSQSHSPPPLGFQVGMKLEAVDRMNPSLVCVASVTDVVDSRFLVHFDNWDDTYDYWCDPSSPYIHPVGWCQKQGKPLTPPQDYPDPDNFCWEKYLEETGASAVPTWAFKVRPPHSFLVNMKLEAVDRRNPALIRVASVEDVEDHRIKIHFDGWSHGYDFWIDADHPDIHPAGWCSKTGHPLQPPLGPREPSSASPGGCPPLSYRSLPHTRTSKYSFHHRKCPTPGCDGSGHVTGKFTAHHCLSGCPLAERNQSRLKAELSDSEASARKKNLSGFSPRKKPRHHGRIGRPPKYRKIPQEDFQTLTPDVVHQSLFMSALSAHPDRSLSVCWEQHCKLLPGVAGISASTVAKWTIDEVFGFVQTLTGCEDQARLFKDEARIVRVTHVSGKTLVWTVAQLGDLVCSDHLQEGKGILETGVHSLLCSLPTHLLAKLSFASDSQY

Activity for L3MBTL1 (L3MBTL1) | potency estimated from few doses (PRC2 complex) [µM] | Displacement of FITC-labeled H4K20me peptide (FP), in words (SETD8) | SMILES
no appreciable activity | > 50 |  | COc1cc2nc(N3CCCC3)nc(NCCCCCN3CCCC3)c2cc1OC [Compound 1, 6,7-Dimethoxy-2-(pyrrolidin-1-yl)-N-(5-(pyrrolidin-1-yl)pentyl)quinazolin-4-amine]
 |  | did not displace the peptide | COc1cc2nc(N3CCCC3)nc(N(C)CCCCCN3CCCC3)c2cc1OC [Compound 14, 6,7-Dimethoxy-N-methyl-2-(pyrrolidin-1-yl)-N-(5-(pyrrolidin-1-yl)pentyl)quinazolin-4-amine]
